Legend:
[1] = molecular target: T1, Somatostatin receptor type 5 (Homo sapiens, UniProt P35346); experiment: Inhibition of somatostatin binding to sst5 receptor at 1 uM in radioligand binding assay ([125I]Tyr11-SRIF) in membranes from CHO-K1 cells; format: cell membranes
Procedure, shortened: (§1)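 Competitive binding against [125I]-Tyr11-SRIF on membranes from CHO-K1 cells expressing human sst1–sst5, with each test compound at a single concentration. Nonspecific binding was defined with unlabelled SRIF. Incubations were stopped by rapid filtration through 0.5% PEI-soaked glass-fibre filters, then three washes in 50 mM Tris-HCl pH 7.4 with 5 mg/mL BSA. Filter radioactivity was gamma counted.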

[2] = molecular target: T2, Somatostatin receptor type 1 (Homo sapiens, UniProt P30872); experiment: Inhibitory concentration required for somatostatin 1 receptor in radioligand binding assay ([125I]Tyr11-SRIF)
Procedure, shortened: (§2)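 IC50 values were determined by displacement of [125I]-Tyr11-SRIF on membranes from CHO-K1 cells expressing the relevant human sst subtype. Unlabelled SRIF defined nonspecific binding. Bound ligand was separated by rapid filtration on glass-fibre filters pre-soaked in 0.5% PEI. Filters were washed three times with 50 mM Tris-HCl pH 7.4 containing 5 mg/mL BSA and gamma counted.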

[3] = molecular target: T1, Somatostatin receptor type 5; experiment: Inhibitory concentration required for somatostatin 5 receptor in radioligand binding assay ([125I]-Tyr11-SRIF); procedure, shortened: as §2
[4] = molecular target: T3, Somatostatin receptor type 4 (Homo sapiens, UniProt P31391); experiment: Inhibition of somatostatin binding to sst4 receptor at 1 uM in radioligand binding assay ([125I]Tyr11-SRIF) in membranes from CHO-K1 cells; format: cell membranes; procedure, shortened: as §1
[5] = molecular target: T2, Somatostatin receptor type 1; experiment: Inhibition of somatostatin binding to sst1 receptor at 1 uM in radioligand binding assay ([125I]Tyr11-SRIF) in membranes from CHO-K1 cells; format: cell membranes; procedure, shortened: as §1
[6] = molecular target: T4, Somatostatin receptor type 3 (Homo sapiens, UniProt P32745); experiment: Inhibitory concentration required for somatostatin 3 receptor in radioligand binding assay ([125I]Tyr11-SRIF); procedure, shortened: as §2
[7] = molecular target: T5, Somatostatin receptor type 2 (Homo sapiens, UniProt P30874); experiment: Inhibition of somatostatin binding to sst2 receptor at 1 uM in radioligand binding assay ([125I]Tyr11-SRIF) in membranes from CHO-K1 cells; format: cell membranes; procedure, shortened: as §1
[8] = molecular target: T3, Somatostatin receptor type 4; experiment: Inhibitory concentration required for somatostatin 4 receptor in radioligand binding assay ([125I]Tyr11-SRIF); procedure, shortened: as §2
[9] = molecular target: T5, Somatostatin receptor type 2; experiment: Inhibitory concentration required for somatostatin 2 receptor in radioligand binding assay ([125I]Tyr11-SRIF); procedure, shortened: as §2
[10] = molecular target: T4, Somatostatin receptor type 3; experiment: Inhibition of somatostatin binding to sst3 receptor at 1 uM in radioligand binding assay ([125I]Tyr11-SRIF) in membranes from CHO-K1 cells; format: cell membranes; procedure, shortened: as §1

T1 sequence (P35346 whole entry): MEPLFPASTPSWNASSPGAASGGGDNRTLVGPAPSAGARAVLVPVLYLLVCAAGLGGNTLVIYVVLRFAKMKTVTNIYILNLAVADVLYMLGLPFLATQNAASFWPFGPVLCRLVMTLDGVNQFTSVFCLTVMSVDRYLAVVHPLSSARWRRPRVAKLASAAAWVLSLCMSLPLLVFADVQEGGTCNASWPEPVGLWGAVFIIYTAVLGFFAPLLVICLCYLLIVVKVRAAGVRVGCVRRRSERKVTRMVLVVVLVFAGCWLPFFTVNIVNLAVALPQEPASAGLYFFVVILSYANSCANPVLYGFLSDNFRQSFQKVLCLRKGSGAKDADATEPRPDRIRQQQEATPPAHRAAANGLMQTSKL
T2 sequence (P30872 whole entry): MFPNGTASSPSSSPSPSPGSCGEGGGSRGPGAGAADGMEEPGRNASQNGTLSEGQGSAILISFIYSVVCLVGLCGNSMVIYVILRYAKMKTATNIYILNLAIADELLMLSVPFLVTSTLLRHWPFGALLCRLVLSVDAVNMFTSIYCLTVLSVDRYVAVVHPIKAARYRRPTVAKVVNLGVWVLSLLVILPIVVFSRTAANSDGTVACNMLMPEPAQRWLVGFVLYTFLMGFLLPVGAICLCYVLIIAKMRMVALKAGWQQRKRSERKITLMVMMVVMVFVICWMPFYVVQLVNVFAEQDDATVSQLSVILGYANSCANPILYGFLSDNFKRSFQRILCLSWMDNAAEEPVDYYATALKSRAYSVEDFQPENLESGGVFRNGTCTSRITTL
T5 sequence (P30874 whole entry): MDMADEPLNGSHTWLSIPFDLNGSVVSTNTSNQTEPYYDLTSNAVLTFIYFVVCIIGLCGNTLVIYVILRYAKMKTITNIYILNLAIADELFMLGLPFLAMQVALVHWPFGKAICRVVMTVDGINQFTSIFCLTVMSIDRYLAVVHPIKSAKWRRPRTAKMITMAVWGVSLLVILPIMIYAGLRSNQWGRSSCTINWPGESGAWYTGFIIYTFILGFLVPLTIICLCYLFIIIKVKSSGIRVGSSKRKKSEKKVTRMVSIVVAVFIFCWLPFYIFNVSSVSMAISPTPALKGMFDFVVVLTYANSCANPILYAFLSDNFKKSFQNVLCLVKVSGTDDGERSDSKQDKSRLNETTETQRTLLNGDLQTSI
T3 sequence (P31391 whole entry): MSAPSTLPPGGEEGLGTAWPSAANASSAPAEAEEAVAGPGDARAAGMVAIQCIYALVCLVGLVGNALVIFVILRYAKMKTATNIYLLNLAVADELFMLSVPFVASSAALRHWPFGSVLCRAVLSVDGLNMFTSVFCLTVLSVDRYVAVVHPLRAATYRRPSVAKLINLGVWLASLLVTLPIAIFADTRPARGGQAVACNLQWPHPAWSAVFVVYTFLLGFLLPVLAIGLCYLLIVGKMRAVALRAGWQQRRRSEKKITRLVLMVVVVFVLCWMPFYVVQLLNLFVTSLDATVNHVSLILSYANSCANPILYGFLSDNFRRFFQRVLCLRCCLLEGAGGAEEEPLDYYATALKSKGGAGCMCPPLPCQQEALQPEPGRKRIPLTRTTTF
T4 sequence (P32745 whole entry): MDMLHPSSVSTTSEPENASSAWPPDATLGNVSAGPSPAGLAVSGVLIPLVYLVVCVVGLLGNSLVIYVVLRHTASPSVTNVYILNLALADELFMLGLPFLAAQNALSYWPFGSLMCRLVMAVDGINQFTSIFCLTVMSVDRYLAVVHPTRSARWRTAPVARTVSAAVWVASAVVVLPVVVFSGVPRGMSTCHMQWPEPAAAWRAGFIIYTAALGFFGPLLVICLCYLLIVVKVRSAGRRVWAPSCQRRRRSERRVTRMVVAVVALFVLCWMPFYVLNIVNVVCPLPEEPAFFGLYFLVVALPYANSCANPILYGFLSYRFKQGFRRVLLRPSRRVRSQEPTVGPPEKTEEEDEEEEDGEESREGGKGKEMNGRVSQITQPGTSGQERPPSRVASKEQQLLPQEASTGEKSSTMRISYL

Work on NCCCC1CCCN2C(=O)[C@@H](Cc3c[nH]c4ccccc34)SCCN(Cc3cccc4ccccc34)C(=O)C12 (stereo not given in full) yielded an inhibition [1] of 89%, an IC50 [2] of 407 nM and an IC50 [3] of 41 nM. It also gave an inhibition [4] of 99%, an inhibition [5] of 64% and an IC50 [6] of 1260 nM. It also gave an inhibition [7] of 74%, an IC50 [8] of 41 nM and an IC50 [9] of 275 nM. It also gave an inhibition [10] of 44%.

Work on NCCCC[C@H]1NC(=O)[C@@H](Cc2c[nH]c3ccccc23)SCCN(Cc2cccc3ccccc23)C1=O yielded an inhibition [1] of 99%, an IC50 [2] of 501 nM and an IC50 [3] of 87 nM. It also gave an inhibition [4] of 43%, an inhibition [5] of 64% and an IC50 [6] of 3090 nM. It also gave an inhibition [7] of 33%, an IC50 [8] of 1050 nM and an IC50 [9] of 1590 nM. It also gave an inhibition [10] of 42%.

Work on NCC[C@H]1C[C@@H]2C(=O)N(Cc3cccc4ccccc34)CCS[C@H](Cc3c[nH]c4ccccc34)C(=O)N2C1 yielded an inhibition [1] of 50%, an inhibition [4] of 17% and an inhibition [5] of 28%. The inhibition [7] was 20% and the inhibition [10] was 16%.

With NCC[C@@H]1C[C@@H]2C(=O)N(Cc3cccc4ccccc34)CCS[C@H](Cc3c[nH]c4ccccc34)C(=O)N2C1 the inhibition [1] was 56%, the inhibition [4] was 12% and the inhibition [5] was 13%. The inhibition [7] was 7% and the inhibition [10] was 19%.

For NCCCC[C@H]1NC(=O)[C@@H](Cc2c[nH]c3ccccc23)Sc2ccccc2CN(Cc2cccc3ccccc23)C1=O, the inhibition [1] was 64%, the inhibition [4] was 41% and the inhibition [5] was 36%. It also gave an inhibition [7] of 7% and an inhibition [10] of 13%.

Source: ChEMBL document CHEMBL1132841, “Optimization of a somatostatin mimetic via constrained amino acid and backbone incorporation” (Bioorg Med Chem Lett, 2000)
